According to article PMC3310921 (Bioorganic & medicinal chemistry, 2010):
Values joined by “and” are separate entries in the source; they are usually repeats but may differ in a detail not shown here. Identical values can stand only once. “Also recorded” adds a separate entry of the source. Like-named read-outs stand apart in the source and are kept apart here.

Experiments:
[1] = Cytotoxicity, average of the three normal cells; format: cell-based; details: human, HGF, HPC and HPLF normal cells (average of the three)
How it was run: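 Human HGF gingival fibroblasts, HPC pulp cells and HPLF periodontal ligament fibroblasts were exposed to graded concentrations for 24 h, up to a maximum of 400 μM. CC50 is the concentration cutting viable cell number by 50%. It was read from dose–response curves from duplicate determinations, then averaged over the three normal cell types.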

mice [2] = assay: Murine toxicity study; format: in vivo; details: for Neurotoxicity in mice (in words): 30, 100 and 300 mg/kg intraperitoneally, examined after 0.5 and 4 h
HSC-2 cells = assay: Internucleosomal DNA fragmentation in HSC-2 cells; format: cell-based, human; details: 6 h incubation
How it was run: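 After 6 h exposure of HSC-2 cells (HL-60 in parallel), cellular DNA was examined for internucleosomal laddering against a DNA molecular-weight marker.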

HL-60 cells = assay: Internucleosomal DNA fragmentation in HL-60 cells; format: cell-based, human; details: 6 h incubation
caspase-3 in HL-60 cells = assay: Caspase-3 activation in HL-60 cells; format: cell-based, human; details: 5 h incubation
caspase-3 in HSC-2 cells = assay: Caspase-3 activation in HSC-2 cells; format: cell-based, human; details: 5 h incubation
How it was run: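 HSC-2 cells, with HL-60 run in parallel, were exposed to the test compound for 5 h, then assayed for caspase-3 activation. The reference was UV irradiation at 6 J/m²/min for 1 min, followed by 3 h incubation. Values are from n = 3.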

mice [3] = details: recorded previously ref 25, cited from earlier work; for Neurotoxicity in mice (in words): 30, 100 and 300 mg/kg intraperitoneally, 0.5 and 4 h
[4] = tested on: HL-60 promyelocytic leukemia cells; details: read-out: CC50 HL-60, human malignant cells, cited from earlier work
HPC pulp cells = details: read-out: CC50 HPC; human normal cells; reported previously ref 26; cited from earlier work
[5] = tested on: HPLF periodontal ligament fibroblasts; details: read-out: CC50 HPLF; human normal cells; reported previously ref 26; cited from earlier work
HGF gingival fibroblasts = details: read-out: CC50 HGF; human normal cells; reported previously ref 26; cited from earlier work
[6] = tested on: HSC-2 squamous cell carcinoma cells; details: read-out: CC50 HSC-2, human malignant cells, cited from earlier work
mice [7] = details: cited from earlier work
[8] = tested on: HSC-4 squamous cell carcinoma cells; details: read-out: CC50 HSC-4; human malignant cells; reported previously ref 27; cited from earlier work
[9] = 100 mg/kg intraperitoneally, 0.5 h
[10] = 300 mg/kg intraperitoneally, 0.5 h

SMILES: O=C1/C(=C/c2ccccc2)CCC/C1=C\c1ccccc1[N+](=O)[O-] [Compound 1a]
- CC50 at 24 h [1]: 45 µM
- Neurotoxicity in mice (in words) (mice [2]): did not display any neurotoxic symptoms

SMILES: O=C1/C(=C/c2ccc(F)cc2)CCC/C1=C\c1ccccc1[N+](=O)[O-] [Compound 1b]
- CC50 at 24 h [1]: 53 µM

SMILES: O=C1/C(=C/c2ccc(Cl)cc2)CCC/C1=C\c1ccccc1[N+](=O)[O-] [Compound 1c]
- Induction of internucleosomal DNA fragmentation (HSC-2 cells): no evidence
- Induction of internucleosomal DNA fragmentation (HL-60 cells): induced the internucleosomal DNA fragmentation
- Activation of caspase-3 (caspase-3 in HL-60 cells): concentration-dependent activation of caspase-3
- Activation of caspase-3 (caspase-3 in HSC-2 cells): no evidence
- Number of animals demonstrating neurological deficit/number of treated mice (mice [2]; 300 mg/kg intraperitoneally, 4 h): half or more

SMILES: COc1ccc(/C=C2\CCC/C(=C\c3ccccc3[N+](=O)[O-])C2=O)cc1 [Compound 1f]
- CC50 at 24 h [1]: > 395 µM

SMILES: COc1cc(/C=C2\CCC/C(=C\c3ccccc3[N+](=O)[O-])C2=O)cc(OC)c1OC [Compound 1g]
- CC50 at 24 h [1]: 53 µM

SMILES: O=C1/C(=C/c2ccccc2)CCC/C1=C\c1cccc([N+](=O)[O-])c1 [Compound 2a]
- CC50 at 24 h [1]: 19 µM
- Number of animals demonstrating neurological deficit/number of treated mice (mice [2]; [9]): 2/8
- Number of animals demonstrating neurological deficit/number of treated mice (mice [2]; [10]): half or more and 2/4
- Neurotoxicity in mice (in words) (mice [2]): Marginal neurotoxicity

SMILES: O=C1/C(=C/c2ccc(F)cc2)CCC/C1=C\c1cccc([N+](=O)[O-])c1 [Compound 2b]
- CC50 at 24 h [1]: 39 µM
- Number of animals demonstrating neurological deficit/number of treated mice (mice [2]; [9]): 1/8

SMILES: O=C1/C(=C/c2ccc(Cl)cc2)CCC/C1=C\c1cccc([N+](=O)[O-])c1 [Compound 2c]
- CC50 at 24 h [1]: 32 µM

SMILES: CN(C)c1ccc(/C=C2\CCC/C(=C\c3cccc([N+](=O)[O-])c3)C2=O)cc1 [Compound 2d]
- Number of animals demonstrating neurological deficit/number of treated mice (mice [2]; [9]): 1/8
- Number of animals demonstrating neurological deficit/number of treated mice (mice [2]; [10]): 1/4

SMILES: Cc1ccc(/C=C2\CCC/C(=C\c3cccc([N+](=O)[O-])c3)C2=O)cc1 [Compound 2e]
- CC50 at 24 h [1]: > 331 µM
- Neurotoxicity in mice (in words) (mice [2]): did not display any neurotoxic symptoms

SMILES: COc1ccc(/C=C2\CCC/C(=C\c3cccc([N+](=O)[O-])c3)C2=O)cc1 [Compound 2f]
- CC50 at 24 h [1]: > 262 µM
- Number of animals demonstrating neurological deficit/number of treated mice (mice [2]; 30 mg/kg intraperitoneally, 0.5 h): 1/4
- Neurotoxicity in mice (in words) (mice [2]): Marginal neurotoxicity

SMILES: COc1cc(/C=C2\CCC/C(=C\c3cccc([N+](=O)[O-])c3)C2=O)cc(OC)c1OC [Compound 2g]
- CC50 at 24 h [1]: > 379 µM

SMILES: O=C1/C(=C/c2ccccc2)CCC/C1=C\c1ccc([N+](=O)[O-])cc1 [Compound 3a]
- CC50 at 24 h [1]: 259 µM
- Neurotoxicity in mice (in words) (mice [2]): did not display any neurotoxic symptoms

SMILES: O=C1/C(=C/c2ccc(F)cc2)CCC/C1=C\c1ccc([N+](=O)[O-])cc1 [Compound 3b]
- CC50 at 24 h [1]: > 375 µM
- Number of animals demonstrating neurological deficit/number of treated mice (mice [2]; [9]): 1/8
- Neurotoxicity in mice (in words) (mice [2]): Marginal neurotoxicity

SMILES: O=C1/C(=C/c2ccc(Cl)cc2)CCC/C1=C\c1ccc([N+](=O)[O-])cc1 [Compound 3c]
- Neurotoxicity in mice (in words) (mice [3]): did not display any neurotoxic symptoms; also recorded: no neurotoxicity

SMILES: CN(C)c1ccc(/C=C2\CCC/C(=C\c3ccc([N+](=O)[O-])cc3)C2=O)cc1 [Compound 3d]
- Number of animals demonstrating neurological deficit/number of treated mice (mice [2]; [9]): 2/8

SMILES: Cc1ccc(/C=C2\CCC/C(=C\c3ccc([N+](=O)[O-])cc3)C2=O)cc1 [Compound 3e]
- CC50 at 24 h [1]: > 280 µM
- Number of animals demonstrating neurological deficit/number of treated mice (mice [2]; [10]): half or more and 3/4

SMILES: COc1ccc(/C=C2\CCC/C(=C\c3ccc([N+](=O)[O-])cc3)C2=O)cc1 [Compound 3f]
- CC50 ([4]; reported previously ref 26): > 400 µM
- CC50 (HPC pulp cells): > 400 µM
- CC50 [5]: > 400 µM
- CC50 (HGF gingival fibroblasts): > 400 µM
- CC50 ([6]; reported previously ref 26): > 400 µM

SMILES: COc1cc(/C=C2\CCC/C(=C\c3ccc([N+](=O)[O-])cc3)C2=O)cc(OC)c1OC [Compound 3g]
- Number of animals demonstrating neurological deficit/number of treated mice (mice [3]; [9]): 2/8
- Neurotoxicity in mice (in words) (mice [3]): Marginal neurotoxicity

SMILES: O=C1CCCC/C1=C\c1ccccc1[N+](=O)[O-] [Compound 4a]
- CC50 at 24 h [1]: 146 µM
- Number of animals demonstrating neurological deficit/number of treated mice (mice [2]; [10]): 1/4
- Neurotoxicity in mice (in words) (mice [2]): Marginal neurotoxicity

SMILES: O=C1CCCC/C1=C\c1cccc([N+](=O)[O-])c1 [Compound 4b]
- CC50 at 24 h [1]: 60 µM
- Number of animals demonstrating neurological deficit/number of treated mice (mice [2]; [10]): 1/4

SMILES: COc1ccc(/C=C2\CCC/C(=C\c3ccc([N+](=O)[O-])cc3)C2=O)c(OC)c1OC [Compound 5a, 6-(4-Nitrobenzylidene)-2-(2,3,4-trimethoxybenzylidene) cyclohexanone]
- Neurotoxicity in mice (in words) (mice [2]): did not display any neurotoxic symptoms

SMILES: COc1cc(OC)c(OC)cc1/C=C1\CCC/C(=C\c2ccc([N+](=O)[O-])cc2)C1=O [Compound 5b, 6-(4-Nitrobenzylidene)-2-(2,4,5-trimethoxybenzylidene) cyclohexanone]
- Number of animals demonstrating neurological deficit/number of treated mice (mice [2]; [9]): 1/8
- Number of animals demonstrating neurological deficit/number of treated mice (mice [2]; [10]): 1/4
- Neurotoxicity in mice (in words) (mice [2]): Marginal neurotoxicity

SMILES: N[C@@H](Cc1ccc(N(CCCl)CCCl)cc1)C(=O)O [Melphalan, reference compound]
- CC50 ([4]; reported previously ref 27): 6 µM
- LD50 (mice [7]): 4.0 mg/kg
- CC50 [8]: 81 µM
- CC50 ([6]; reported previously ref 27): 35 µM
